Results from ChEMBL document CHEMBL5357024, “MDM2 Antagonist Idasanutlin Reduces HDAC1/2 Abundance and Corepressor Partners but Not HDAC3” (ACS Med Chem Lett, 2024).
Active and inactive are the calls of the source. The rule behind the calls is not given here.

How the values were obtained:
Type in all cases: cell-based
[1] = target: T1, E3 ubiquitin-protein ligase Mdm2/Histone deacetylase 3 (Homo sapiens) (UniProt Q00987+O15379); assay: PROTAC activity at MDM2/HDAC3 in human HCT-116 cells assessed as reduction in HDAC3 abundance by measuring remaining activity at 0.1 uM measured after 24 hrs by Western blot analysis (reference value: 100%)
T1 sequence (O15379 whole entry, looked up): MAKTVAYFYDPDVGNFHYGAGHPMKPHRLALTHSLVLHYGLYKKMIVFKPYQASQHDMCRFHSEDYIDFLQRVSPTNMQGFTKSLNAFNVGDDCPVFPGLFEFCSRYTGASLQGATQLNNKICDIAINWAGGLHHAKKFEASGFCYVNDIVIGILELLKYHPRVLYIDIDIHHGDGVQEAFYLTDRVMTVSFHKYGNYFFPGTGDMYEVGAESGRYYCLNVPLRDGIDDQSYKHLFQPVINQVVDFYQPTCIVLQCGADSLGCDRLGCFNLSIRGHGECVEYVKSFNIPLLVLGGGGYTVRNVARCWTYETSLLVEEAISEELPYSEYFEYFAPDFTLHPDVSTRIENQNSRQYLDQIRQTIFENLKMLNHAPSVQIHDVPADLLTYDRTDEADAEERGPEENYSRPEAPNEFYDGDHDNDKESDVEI
T1 sequence (Q00987 whole entry, looked up): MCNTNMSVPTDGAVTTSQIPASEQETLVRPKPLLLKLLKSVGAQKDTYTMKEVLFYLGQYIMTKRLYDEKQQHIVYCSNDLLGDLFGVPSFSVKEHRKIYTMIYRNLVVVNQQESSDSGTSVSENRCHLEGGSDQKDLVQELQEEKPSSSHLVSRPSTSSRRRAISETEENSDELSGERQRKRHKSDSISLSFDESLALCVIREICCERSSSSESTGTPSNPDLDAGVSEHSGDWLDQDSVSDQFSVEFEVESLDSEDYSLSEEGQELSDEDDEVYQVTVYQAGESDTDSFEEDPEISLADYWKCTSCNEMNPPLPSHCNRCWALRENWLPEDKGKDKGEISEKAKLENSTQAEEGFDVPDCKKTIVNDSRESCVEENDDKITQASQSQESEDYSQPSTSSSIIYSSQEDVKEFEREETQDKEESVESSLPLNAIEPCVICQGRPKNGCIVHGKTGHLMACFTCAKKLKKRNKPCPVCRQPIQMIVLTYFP
Summary of the method: (§1)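 HCT116 cells in DMEM with 10% FBS and glutamine/penicillin/streptomycin at 37 °C, 5% CO2. Seeded 4 × 10^5 cells/well, after 24 h treated 24 h with DMSO or compound in fresh medium. Lysed in Tris-HCl/NaCl/NP-40/Triton X-100 buffer with protease inhibitor, Bradford-quantified, 30 μg protein per lane. Quantitative Western blot with specific HDAC1/2/3 antibodies, IRDye secondaries, infrared imaging, versus DMSO. n = 2 replicates.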

[2] = target: T1, E3 ubiquitin-protein ligase Mdm2/Histone deacetylase 3 (Homo sapiens); assay: PROTAC activity at MDM2/HDAC3 in human HCT-116 cells assessed as reduction in HDAC3 abundance by measuring remaining activity at 0.25 uM measured after 24 hrs by Western blot analysis; summary of the method: as §1
[3] = target: Lysine-specific histone demethylase 1A (Homo sapiens) (UniProt O60341); assay: Induction of LSD1 degradation in human HCT-116 cells assessed as reduction in LSD1 abundance by measuring remaining activity at 2.5 uM measured after 24 hrs by Western blot analysis (reference value: 100%)
Summary of the method: (§2)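 HCT116 cells seeded in six-well plates for 24 h, then exposed 24 h to compound (0.01–10 μM) or DMSO in fresh medium. Lysis in Tris-HCl/NaCl/NP-40/Triton X-100 with protease inhibitor. Bradford-normalised 30 μg protein per lane. Quantitative Western blot used specific HDAC1, HDAC2, HDAC3, LSD1 or Sin3a antibodies with IRDye secondaries. Abundance compared with DMSO, n = 2 replicates.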

[4] = target: T2, Paired amphipathic helix protein Sin3a (Homo sapiens) (UniProt Q96ST3); assay: Induction of SIN3A degradation in human HCT-116 cells assessed as reduction in SIN3A abundance by measuring remaining activity at 0.01 uM measured after 24 hrs by Western blot analysis (reference value: 100%); summary of the method: as §2
T2 sequence (whole entry): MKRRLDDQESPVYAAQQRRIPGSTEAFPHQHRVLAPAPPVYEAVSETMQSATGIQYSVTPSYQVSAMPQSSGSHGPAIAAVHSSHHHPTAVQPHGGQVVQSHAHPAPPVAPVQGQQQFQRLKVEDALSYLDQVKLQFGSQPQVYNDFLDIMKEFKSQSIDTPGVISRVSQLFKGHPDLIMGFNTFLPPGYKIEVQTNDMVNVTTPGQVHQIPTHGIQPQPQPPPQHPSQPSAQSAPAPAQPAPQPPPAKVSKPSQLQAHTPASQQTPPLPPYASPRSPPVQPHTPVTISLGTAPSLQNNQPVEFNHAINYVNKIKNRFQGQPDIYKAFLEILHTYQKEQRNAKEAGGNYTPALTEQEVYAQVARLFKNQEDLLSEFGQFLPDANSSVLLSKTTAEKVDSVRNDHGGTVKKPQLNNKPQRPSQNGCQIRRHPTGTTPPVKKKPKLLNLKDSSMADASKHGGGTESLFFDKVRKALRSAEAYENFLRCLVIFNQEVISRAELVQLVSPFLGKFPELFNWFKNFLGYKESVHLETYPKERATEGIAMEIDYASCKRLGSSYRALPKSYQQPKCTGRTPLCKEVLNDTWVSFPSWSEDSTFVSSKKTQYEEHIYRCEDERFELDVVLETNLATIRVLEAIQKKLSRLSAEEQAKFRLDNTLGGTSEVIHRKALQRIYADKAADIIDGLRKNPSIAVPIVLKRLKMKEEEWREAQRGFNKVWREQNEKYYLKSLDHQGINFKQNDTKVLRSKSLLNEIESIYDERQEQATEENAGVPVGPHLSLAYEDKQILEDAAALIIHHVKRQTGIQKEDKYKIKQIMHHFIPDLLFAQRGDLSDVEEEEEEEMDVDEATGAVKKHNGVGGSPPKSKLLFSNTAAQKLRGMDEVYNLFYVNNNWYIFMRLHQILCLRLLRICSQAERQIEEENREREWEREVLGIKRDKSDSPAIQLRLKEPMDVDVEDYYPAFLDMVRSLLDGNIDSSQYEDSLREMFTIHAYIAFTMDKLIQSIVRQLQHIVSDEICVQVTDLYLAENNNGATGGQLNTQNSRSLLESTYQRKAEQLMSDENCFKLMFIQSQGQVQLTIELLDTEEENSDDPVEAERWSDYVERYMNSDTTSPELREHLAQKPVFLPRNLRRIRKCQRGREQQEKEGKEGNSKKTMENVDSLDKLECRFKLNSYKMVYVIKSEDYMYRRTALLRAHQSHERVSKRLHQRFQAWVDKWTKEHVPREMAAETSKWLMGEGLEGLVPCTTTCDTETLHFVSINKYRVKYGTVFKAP

[5] = target: T3, E3 ubiquitin-protein ligase Mdm2/Histone deacetylase 1 (Homo sapiens) (UniProt Q00987+Q13547); assay: PROTAC activity at MDM2/HDAC1 in human HCT-116 cells assessed as decrease in HDAC1 abundance by measuring remaining activity at 0.05 uM measured after 24 hrs by Western blot analysis (reference value: 100%); summary of the method: as §2
T3 sequence (Q00987 whole entry, looked up): as the sequence (Q00987 whole entry, looked up) above
T3 sequence (Q13547 whole entry, looked up): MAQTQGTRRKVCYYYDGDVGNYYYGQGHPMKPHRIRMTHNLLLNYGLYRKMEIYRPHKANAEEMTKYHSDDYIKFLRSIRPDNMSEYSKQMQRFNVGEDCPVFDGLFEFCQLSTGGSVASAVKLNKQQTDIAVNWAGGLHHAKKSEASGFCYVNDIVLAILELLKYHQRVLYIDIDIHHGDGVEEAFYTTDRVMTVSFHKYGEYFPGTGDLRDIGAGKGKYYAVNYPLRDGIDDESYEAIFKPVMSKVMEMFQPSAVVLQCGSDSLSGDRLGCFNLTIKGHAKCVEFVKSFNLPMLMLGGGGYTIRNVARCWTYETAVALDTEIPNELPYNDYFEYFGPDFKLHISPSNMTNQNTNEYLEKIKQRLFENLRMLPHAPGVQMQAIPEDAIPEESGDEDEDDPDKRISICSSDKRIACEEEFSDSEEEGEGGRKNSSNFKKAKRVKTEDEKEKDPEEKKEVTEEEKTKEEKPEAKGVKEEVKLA

[6] = target: T1, E3 ubiquitin-protein ligase Mdm2/Histone deacetylase 3 (Homo sapiens); assay: PROTAC activity at MDM2/HDAC3 in human HCT-116 cells assessed as reduction in HDAC3 abundance by measuring remaining activity at 0.05 uM measured after 24 hrs by Western blot analysis; summary of the method: as §1
[7] = target: T3, E3 ubiquitin-protein ligase Mdm2/Histone deacetylase 1 (Homo sapiens); assay: PROTAC activity at MDM2/HDAC1 in human HCT-116 cells assessed as decrease in HDAC1 abundance by measuring remaining activity at 0.25 uM measured after 24 hrs by Western blot analysis (reference value: 100%); summary of the method: as §2
[8] = target: T1, E3 ubiquitin-protein ligase Mdm2/Histone deacetylase 3 (Homo sapiens); assay: PROTAC activity at MDM2/HDAC3 in human HCT-116 cells assessed as reduction in HDAC3 abundance by measuring remaining activity at 1 uM measured after 24 hrs by Western blot analysis (reference value: 100%); summary of the method: as §1
[9] = target: T2, Paired amphipathic helix protein Sin3a (Homo sapiens); assay: Induction of SIN3A degradation in human HCT-116 cells assessed as reduction in SIN3A abundance by measuring remaining activity at 0.1 uM measured after 24 hrs by Western blot analysis (reference value: 100%); summary of the method: as §2
[10] = target: T3, E3 ubiquitin-protein ligase Mdm2/Histone deacetylase 1 (Homo sapiens); assay: PROTAC activity at MDM2/HDAC1 in human HCT-116 cells assessed as decrease in HDAC1 abundance by measuring remaining activity at 5 uM measured after 24 hrs by Western blot analysis (reference value: 100%); summary of the method: as §2
[11] = target: T1, E3 ubiquitin-protein ligase Mdm2/Histone deacetylase 3 (Homo sapiens); assay: PROTAC activity at MDM2/HDAC3 in human HCT-116 cells assessed as induction of HDAC3 degradation at 0.01 to 10 uM by Western blot analysis; settings: dose 0.01-10 µM
[12] = target: T1, E3 ubiquitin-protein ligase Mdm2/Histone deacetylase 3 (Homo sapiens); assay: PROTAC activity at MDM2/HDAC3 in human HCT-116 cells assessed as reduction in HDAC3 abundance by measuring remaining activity at 2.5 uM measured after 24 hrs by Western blot analysis; summary of the method: as §1
[13] = target: T2, Paired amphipathic helix protein Sin3a (Homo sapiens); assay: Induction of SIN3A degradation in human HCT-116 cells assessed as reduction in SIN3A abundance by measuring remaining activity at 5 uM measured after 24 hrs by Western blot analysis (reference value: 100%); summary of the method: as §2

Activity [1]: 103% | Activity [2]: 102% | Activity [3]: 73% | Activity [4]: 104% | Activity [5]: 88% | Activity [6]: 105% | Activity [7]: 70% | Activity [8]: 104% | Activity [9]: 99% | Activity [10]: 41% | Activity [11]: inactive | Activity [12]: 112% | Activity [13]: 53%
SMILES: COc1cc(C(=O)NCCOCCOCCOCCOCCC(=O)Nc2ccc(C(=O)Nc3ccccc3N)cc2)ccc1NC(=O)[C@@H]1N[C@@H](CC(C)(C)C)[C@](C#N)(c2ccc(Cl)cc2F)[C@H]1c1cccc(Cl)c1F
